This note sets out measurements from ChEMBL document CHEMBL1671655, “Anidulafungin is fungicidal and exerts a variety of postantifungal effects against Candida albicans, C. glabrata, C. parapsilosis, and C. krusei isolates” (2009).

The structures appear in SMILES notation. Starred links: 1 amine or outer side, 2 acyl side, 3 side chain; linkers in the order of their positions; H or OH if unused. Positions of bridges follow the written chain, without caps; N, C: chain ends. Non-standard residues stand in square brackets, D forms with d. Residues, ends and D or L forms follow the SMILES beside them. *: point of attachment. pTerphenylCO(4''-OnC5H11) = CCCCCOc1ccc(-c2ccc(-c3ccc(C(=O)*)cc3)cc2)cc1; Orn(4R-OH,5R-OH) = O=C([C@H](C[C@@H](O)[C@@H](O)N[*:3])N[*:1])[*:2]; hTyr(3S-OH,4S-OH) = N[C@H](C(=O)O)[C@H](O)[C@@H](O)c1ccc(O)cc1; Pro(3S-OH,4S-Me) = C[C@H]1CN[C@H](C(=O)O)[C@H]1O; Hyp = O=C(O)[C@@H]1C[C@@H](O)CN1 Some results are limits rather than exact numbers.

One test has as its system Pichia kudriavzevii. Description: Antifungal activity against Candida krusei assessed as time period for bacterial regrowth inhibition after 1 hr drug exposure. Type of test: functional.
Test [1] concerns Candida albicans. Put plainly: Fungicidal activity against Candida albicans isolate 1 assessed as log reduction in bacterial count at 16 times MIC after drug exposure for 1 hr followed by washout measured after 48 hrs in the absence of drug by PAFE study. It is filed as functional. The gist of the method: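 Starting inoculum ~1 x 10^5 to 5 x 10^5 CFU/ml in MOPS-buffered RPMI 1640 (pH 7.0) with drug at multiples of the CLSI M27-A3 MIC. After 1 h at 35°C, cells washed and centrifuged three times at 1,400 x g for 10 min, then resuspended in warm drug-free RPMI. Shaken at 35°C and plated on SDA at 0–48 h; CFU counted after 48 h. Run twice per isolate; means.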

The test system of test [2] is Candida albicans. Put plainly: Fungicidal activity against Candida albicans ATCC 90028 assessed as log reduction in bacterial count at 16 times MIC after drug exposure for 1 hr followed by washout measured after 48 hrs in the absence of drug by PAFE study. It is filed as functional. The essentials:
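Inoculum of about 1 x 10^5 to 5 x 10^5 CFU/ml in MOPS-buffered RPMI (pH 7.0), shaken at 35°C and exposed to drug for 1 h. Cells then washed and centrifuged three times and resuspended in drug-free warm RPMI. Samples plated on SDA at 0, 2, 4, 8, 12, 24 and 48 h, with CFU counted after 48 h at 35°C. Run twice per isolate; values are means.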

Another test concerns Candida parapsilosis. Description: Inhibition of Candida parapsilosis isolate A adherence to human buccal epithelial cells at 4 times MIC after 1 hr by adherence assay relative to control. Type of test: functional, Epithelial cell. The gist of the method:
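Candida collected 8 h after a 1-h 4x MIC pulse and washout were grown on SDA for 24 h at 35°C. Buccal epithelial cells were pooled from three donors and washed in PBS. Cells (1 x 10^5/ml) were mixed 1:1 by volume with Candida (1 x 10^6/ml) and shaken 1 h at 37°C. Mixtures were filtered, washed, and Gram-stained, and Candida were counted per 100 epithelial cells. Run in duplicate on ≥2 occasions; Student's t test against unexposed controls.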

Regarding `CCCCCOc1ccc(-c2ccc(-c3ccc(C(=O)N[C@H]4C[C@@H](O)[C@@H](O)NC(=O)[C@@H]5[C@@H](O)[C@@H](C)CN5C(=O)[C@H]([C@@H](C)O)NC(=O)[C@H]([C@H](O)[C@@H](O)c5ccc(O)cc5)NC(=O)[C@@H]5C[C@@H](O)CN5C(=O)[C@H]([C@@H](C)O)NC4=O)cc3)cc2)cc1` [ANIDULAFUNGIN] ({pTerphenylCO(4''-OnC5H11)}-[Orn(4R-OH,5R-OH)]T[Hyp][hTyr(3S-OH,4S-OH)]T[Pro(3S-OH,4S-Me)]; lactam 1-C), the Time result with Pichia kudriavzevii is on record as “>=12 hr”. Further, the figures for the log reduction in the test on Candida albicans [1] and in the test with Candida albicans [2] were 2.64 and 2.14, respectively. The “inhibition (INH)” value in the test with Candida parapsilosis was determined as 69%.
